Experimental data pooled from the literature.
Lines come from different studies, so protocols differ.
Effect on: metabolic stability
Host: mouse

SMILES	sample	concentration	pH	half-life
Cc1cc(-c2ccnc3[nH]cc(F)c23)cc(F)c1[C@@]1(O)[C@H](C)CN(C2CCS(=O)(=O)CC2)C[C@@H]1C	liver microsomes	–	–	45.9 min
O=c1c2cc(Cl)ccc2[nH]c(=S)n1Cc1ccc(-c2nnn[nH]2)nc1	liver microsomes	1 µM	pH 7.4	> 186 min
NS(=O)(=O)c1nnc(NC(=O)CCC2CCC(F)(F)CC2)s1	liver microsomes	–	–	> 120 min
COc1ccc(Oc2ccc3c(=O)c4c(F)cc(Cl)cc4[nH]c3c2)cc1	liver microsomes	1 µM	pH 7.4	> 60 min
Cc1cc(-c2ccnc3[nH]cc(F)c23)cc(F)c1[C@@]1(O)[C@H](C)CNC[C@@H]1C	liver microsomes	–	–	18.9 min
O=c1c2c(F)cc(Cl)cc2[nH]c2cccc(Oc3ccc(OC(F)(F)F)cc3)c12	liver microsomes	1 µM	pH 7.4	> 60 min
O=C(O)Cc1ccccc1Nc1c(Cl)cccc1Cl	liver microsomes	–	–	44.4 min
CC(C)(C)OC(=O)N1CCC(Oc2ccc3c(=O)c4c(F)cc(Cl)cc4[nH]c3c2)C1 (stereo not drawn)	liver microsomes	1 µM	pH 7.4	> 60 min
Cc1c(C)n(Cc2cccc(OC(C)(C)C(=O)O)c2)c2ccc(C(=O)N[C@@H](C)c3ccc(C(C)(C)C)cc3)cc12	liver microsomes	–	–	> 60 min
CCN(CC)CCNC(=O)c1c(C)[nH]c(/C=C2\C(=O)Nc3ccc(F)cc32)c1C	liver microsomes	–	–	17 min
Cc1ccc2[nH]c(=S)n(Cc3cccnc3)c(=O)c2c1	liver microsomes	1 µM	pH 7.4	4.9 min
CC(C)(C)OC(=O)N1CCC(Oc2ccc3c(=O)c4c(Cl)cc(F)cc4[nH]c3c2)CC1	liver microsomes	1 µM	pH 7.4	> 60 min
O=c1c2cc(Cl)ccc2[nH]c(=S)n1Cc1cccnc1	liver microsomes	1 µM	pH 7.4	27 min
NS(=O)(=O)c1nnc(NC(=O)C2CCCC3(CCCCC3)C2)s1 (stereo not drawn)	liver microsomes	–	–	58.8 min
Cc1[nH]c(C)c(S(=O)(=O)Nc2ccc(C(F)(F)F)c(Cl)c2Cl)c1C(=O)N1CCC(F)(F)C1	liver microsomes	–	–	44 min
CCN(CC)CCNC(=O)c1c(C)[nH]c(/C=C2\C(=O)Nc3ccc(F)cc32)c1C	liver microsomes	1 µM	–	12.6 min
C=CCn1c(=O)c2cnc(Nc3ccc(N4CCN(C)CC4)cc3)nc2n1-c1ccc2c(n1)[C@@](O)(CC)CC2	hepatocytes	–	–	91 min
CN(C)CC(=O)OCc1cc2[nH]c(=S)n(Cc3cccnc3)c(=O)c2cc1Cl	liver microsomes	1 µM	pH 7.4	< 5 min
OCc1ccc(-c2nn(Cc3ccccc3)c3ccccc23)o1	liver microsomes	–	–	3 min
O=c1c2ccc(Oc3ccc(OC(F)(F)F)cc3)cc2[nH]c2ccc(F)c(Cl)c12	liver microsomes	1 µM	pH 7.4	> 60 min
CCCCCCCCCCCCCCCC(=O)NCCOC(=O)C[C@@H](CN)CC(C)C	liver microsomes	1 µM	pH 7.4	95 min
Cc1cc(-c2ccnc3[nH]cc(F)c23)cc(F)c1[C@@]1(O)[C@H](C)CN(C2COC2)C[C@@H]1C	liver microsomes	–	–	1.7 min
O=c1c2c([nH]c3c(Oc4ccc(OC(F)(F)F)cc4)cccc13)CCCC2	liver microsomes	1 µM	pH 7.4	> 60 min
Cc1[nH]c(C)c(S(=O)(=O)Nc2ccc(C(F)(F)F)c(Cl)c2)c1C(=O)N1CCC(F)(F)C1	liver microsomes	–	–	11.7 min
Cc1cc(-c2ccnc3[nH]cc(F)c23)cc(F)c1[C@@]1(O)[C@H](C)CN(C(=O)CN)C[C@@H]1C	liver microsomes	–	–	84.1 min
O=c1c2cccc(Oc3ccc(OC(F)(F)F)cc3)c2[nH]c2cc(Cl)cc(F)c12	liver microsomes	1 µM	pH 7.4	> 60 min
O=C1CCC(N2Cc3cc(C4CCN(Cc5ccccc5)CC4)ccc3C2=O)C(=O)N1 (stereo not drawn)	liver microsomes	1 µM	–	> 60 min
Nc1nnc(-c2ccccc2O)cc1N1CCN(Cc2ccc(N3CCN(CCOc4cccc5c4C(=O)N(C4CCC(=O)NC4=O)C5=O)CC3)c(F)c2)CC1 (stereo not drawn)	liver microsomes	1 mM	–	46 min
O=c1c2ccc(Oc3ccc(OC(F)(F)F)cc3)cc2[nH]c2ccc(Cl)c(F)c12	liver microsomes	1 µM	pH 7.4	> 60 min
CC(=O)N1C[C@@H](C)[C@](O)(c2c(C)cc(-c3ccnc4[nH]cc(F)c34)cc2F)[C@@H](C)C1	liver microsomes	–	–	3.5 min
